In brackets after ≈: the same amount, converted by molar mass. Where a SMILES comes first, the peptide text is derived from it. [ ]: non-standard residue; d: D form. The star is where a group is joined. Palmitoyl = CCCCCCCCCCCCCCCC(=O)*; Lauroyl = CCCCCCCCCCCC(=O)*; Decanoyl = CCCCCCCCCC(=O)*; 3Abz = Nc1cccc(C(=O)O)c1; Orn = NCCC[CH](N)C(=O)O
Assays:
Pseudomonas aeruginosa = experiment: Antibacterial activity against Pseudomonas aeruginosa MTCC 2295 after 18 hrs by micro dilution broth assay; format: functional; settings: MTCC 2295, 18 h
Summary of the method: (§1)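 Broth microdilution (modified CLSI): mid-log inoculum at 10^5 CFU/mL in Mueller-Hinton broth; serial 2-fold dilutions of sample in 0.001% acetic acid with 0.2% BSA added. Incubated overnight at 37 °C with agitation; A600 read at 18 h. Drug-free culture and uninoculated broth as controls; triplicate.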

Bacillus subtilis = experiment: Antibacterial activity against Bacillus subtilis MTCC 2763 after 18 hrs by micro dilution broth assay; format: functional; settings: MTCC 2763, 18 h; summary of the method: as §1
Escherichia coli [1] = experiment: Antibacterial activity against imipenem-resistant Escherichia coli PGI/ DML02292 clinical isolate after 18 hrs by micro dilution broth assay; format: functional; settings: PGI/ DML02292, 18 h
Candida albicans [2] = experiment: Antifungal activity against Candida albicans ATCC 24433 after 48 to 72 hrs by M27-A method; format: functional
Summary of the method: (§2)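 Fungi at 2.5×10^3 cfu/mL in RPMI 1640 (L-glutamine, no glucose or NaHCO3, buffered pH 7.0 with 0.165 M MOPS), mixed 1:1 with serial 2-fold aqueous dilutions. Incubated at 37 °C with shaking, 24 h for Aspergillus, 48-72 h for Candida and Cryptococcus; A600 read. MIC taken as lowest concentration with no growth.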

Aspergillus fumigatus [3] = experiment: Antifungal activity against fluconazole-resistant Aspergillus fumigatus IGMC/LM1/0336 after 24 hrs by M27-A method; format: functional; settings: IGMC/LM1/0336, 24 h
Summary of the method: (§3)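 Fungi at 2.5×10^3 cfu/mL in RPMI 1640 (L-glutamine, no glucose or NaHCO3, pH 7.0 with 0.165 M MOPS). Mixed 1:1 with serial 2-fold dilutions in water, incubated at 37 °C with shaking, 24 h for A. fumigatus and 48–72 h for C. albicans. Growth read by absorbance at 600 nm. MIC taken as the lowest concentration with no growth.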

Aspergillus fumigatus [4] = experiment: Antifungal activity against Aspergillus fumigatus ATCC 42203 after 24 hrs by M27-A method; format: functional; settings: ATCC 42203, 24 h; summary of the method: as §2
Aspergillus niger = experiment: Antifungal activity against Aspergillus niger ATCC 64028 after 24 hrs by M27-A method; format: functional; settings: ATCC 64028, 24 h; summary of the method: as §2
[5] = Hemolytic activity in human RBCs; format: ADME, cell-based, Erythrocyte; settings: red blood cells (RBCs)
Summary of the method: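 Washed fresh human erythrocytes, 4% (v/v) in PBS (35 mM phosphate, 150 mM NaCl, pH 7.2), mixed 1:1 with 2-fold dilutions in PBS. Incubated 1 h at 37 °C without agitation, then centrifuged at 1000 g for 5 min. Supernatant hemoglobin read at 440 nm; % hemolysis = 100(A−A0)/(At−A0).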

Staphylococcus aureus [6] = experiment: Antibacterial activity against Staphylococcus aureus MTCC 3160 after 18 hrs by micro dilution broth assay; format: functional; settings: MTCC 3160, 18 h; summary of the method: as §1
Candida albicans [7] = experiment: Antifungal activity against fluconazole-resistant Candida albicans PGI/ DML0109 clinical isolate after 48 to 72 hrs by M27-A method; format: functional; summary of the method: as §3
Escherichia coli [8] = experiment: Antibacterial activity against Escherichia coli MTCC 0723 after 18 hrs by micro dilution broth assay; format: functional; settings: MTCC 0723, 18 h; summary of the method: as §1
Cryptococcus neoformans = experiment: Antifungal activity against Cryptococcus neoformans ATCC 2344 after 48 to 72 hrs by M27-A method; format: functional; summary of the method: as §2
Staphylococcus aureus [9] = experiment: Antibacterial activity against methicillin-resistant Staphylococcus aureus PGI/ DML03149 clinical isolate after 18 hrs by micro dilution broth assay; format: functional; settings: PGI/ DML03149, 18 h
[10] = Therapeutic index, ratio of HC50 for human RBCs to MIC for Staphylococcus aureus MTCC 3160; settings: red blood cells (RBCs), read-out: TI
[11] = Therapeutic index, ratio of HC50 for human RBCs to MIC for Escherichia coli MTCC 0723; settings: red blood cells (RBCs), read-out: TI
[12] = Membrane permeabilization activity assessed as release of calcein from PE/PG liposomes at 4 ug/ml after 5 mins by spectrofluorimetry; format: ADME
Summary of the method: (§4)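 Calcein-loaded LUVs, PE/PG (bacterial mimic) or PC/PE/PI/ergosterol (fungal mimic), exposed to 1-20 μg/mL for 5 min before fluorescence reading. Triton X-100 in Tris-HCl/NaCl/EDTA buffer sets 100% leakage; % leakage = 100(F−F0)/(Ft−F0). Run in triplicate, two independent experiments, mean ± SD.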

[13] = Membrane permeabilization activity assessed as release of calcein from PE/PG liposomes at 20 ug/ml after 5 mins by spectrofluorimetry; format: ADME; summary of the method: as §4
[14] = Membrane permeabilization activity assessed as release of calcein from PC/PE/PI/ergosterol liposomes at 20 ug/ml after 5 mins by spectrofluorimetry; format: ADME; summary of the method: as §4
[15] = Membrane permeabilization activity assessed as release of calcein from PC/PE/PI/ergosterol liposomes at 4 ug/ml after 5 mins by spectrofluorimetry; format: ADME; summary of the method: as §4

| SMILES | MIC (Pseudomonas aeruginosa) [µg/mL] | MIC (Bacillus subtilis) [µg/mL] | MIC (Escherichia coli [1]) [µg/mL] | MIC (Candida albicans [2]) [µg/mL] | MIC (Aspergillus fumigatus [3]) [µg/mL] | MIC (Aspergillus fumigatus [4]) [µg/mL] | MIC (Aspergillus niger) [µg/mL] | HC50 [5] [µg/mL] | MIC (Staphylococcus aureus [6]) [µg/mL] | MIC (Candida albicans [7]) [µg/mL] | MIC (Escherichia coli [8]) [µg/mL] | MIC (Cryptococcus neoformans) [µg/mL] | MIC (Staphylococcus aureus [9]) [µg/mL] | selectivity ratio [10] | selectivity ratio [11] | Activity [12] [%] | Activity [13] [%] | Activity [14] [%] | Activity [15] [%] |
| --- | --- | --- | --- | --- | --- | --- | --- | --- | --- | --- | --- | --- | --- | --- | --- | --- | --- | --- | --- |
| CCCCCCCCCC(=O)Nc1cccc(C(=O)NC(CCCN)C(=O)NC(CCCN)C(=O)NC(CCCN)C(N)=O)c1 (stereo unspecified) | 50 (≈ 79 µM) | 125 (≈ 198 µM) | 70 (≈ 111 µM) | 62.5 (≈ 98.8 µM) | 30 (≈ 47.4 µM) | 31.5 (≈ 49.8 µM) | 50 (≈ 79 µM) | > 1000 | 31.2 (≈ 49.3 µM) | 75 (≈ 119 µM) | 62.5 (≈ 98.8 µM) | 75 (≈ 119 µM) | 50 (≈ 79 µM) | – | – | – | – | – | – |
| CCCCCCCCCCCC(=O)Nc1cccc(C(=O)NC(CCCN)C(=O)NC(CCCN)C(=O)NC(CCCN)C(N)=O)c1 (stereo unspecified) | 4.5 (≈ 6.81 µM) | 100 (≈ 151 µM) | 10.5 (≈ 15.9 µM) | 15.5 (≈ 23.5 µM) | 12.5 (≈ 18.9 µM) | 10 (≈ 15.1 µM) | 15 (≈ 22.7 µM) | 900 | 6.25 (≈ 9.46 µM) | 15 (≈ 22.7 µM) | 12.5 (≈ 18.9 µM) | 12.5 (≈ 18.9 µM) | 12 (≈ 18.2 µM) | 144 | 72 | – | – | – | – |
| CCCCCCCCCCCCCC(=O)Nc1cccc(C(=O)NC(CCCN)C(=O)NC(CCCN)C(=O)NC(CCCN)C(N)=O)c1 (stereo unspecified) | 2.5 (≈ 3.63 µM) | 15.5 (≈ 22.5 µM) | 4 (≈ 5.81 µM) | 5.5 (≈ 7.98 µM) | 6.25 (≈ 9.07 µM) | 4.5 (≈ 6.53 µM) | 5 (≈ 7.26 µM) | 750 | 3.1 (≈ 4.5 µM) | 6.25 (≈ 9.07 µM) | 2.25 (≈ 3.27 µM) | 10 (≈ 14.5 µM) | 4.5 (≈ 6.53 µM) | 242 | 333 | – | – | – | – |
| CCCCCCCCCCCCCCCC(=O)Nc1cccc(C(=O)NC(CCCN)C(=O)NC(CCCN)C(=O)NC(CCCN)C(N)=O)c1 (stereo unspecified) | 5.5 (≈ 7.67 µM) | 20 (≈ 27.9 µM) | 4.5 (≈ 6.28 µM) | 3 (≈ 4.18 µM) | 5 (≈ 6.97 µM) | 3.5 (≈ 4.88 µM) | 4.25 (≈ 5.93 µM) | 450 | 5 (≈ 6.97 µM) | 3.5 (≈ 4.88 µM) | 3.5 (≈ 4.88 µM) | 3.5 (≈ 4.88 µM) | 5 (≈ 6.97 µM) | 90 | 129 | – | – | – | – |
| CCCCCCCCCCCCCCCCCC(=O)Nc1cccc(C(=O)NC(CCCN)C(=O)NC(CCCN)C(=O)NC(CCCN)C(N)=O)c1 (stereo unspecified) | 10 (≈ 13.4 µM) | 25 (≈ 33.6 µM) | 7.5 (≈ 10.1 µM) | 2.25 (≈ 3.02 µM) | 2.5 (≈ 3.36 µM) | 2 (≈ 2.68 µM) | 3.5 (≈ 4.7 µM) | 250 | 12.5 (≈ 16.8 µM) | 2 (≈ 2.68 µM) | 6.25 (≈ 8.39 µM) | 6.5 (≈ 8.72 µM) | 10.5 (≈ 14.1 µM) | 20 | 40 | – | – | – | – |
| CCCCCCCCCC(=O)Nc1cccc(C(=O)NC(CCCN)C(=O)NC(CCCN)C(=O)NC(CCCN)C(=O)NC(CCCN)C(N)=O)c1 (stereo unspecified) ({Decanoyl-3Abz}-[Orn][Orn][Orn][Orn]-NH2; configuration not given here) | 25 (≈ 33.5 µM) | 100 (≈ 134 µM) | 25 (≈ 33.5 µM) | 50 (≈ 66.9 µM) | 25 (≈ 33.5 µM) | 25 (≈ 33.5 µM) | 31.5 (≈ 42.2 µM) | 1000 | 20 (≈ 26.8 µM) | 50 (≈ 66.9 µM) | 17.5 (≈ 23.4 µM) | 50 (≈ 66.9 µM) | 35 (≈ 46.9 µM) | 50 | 57.1 | 11 | 67 | 45 | 17 |
| CCCCCCCCCCCC(=O)Nc1cccc(C(=O)NC(CCCN)C(=O)NC(CCCN)C(=O)NC(CCCN)C(=O)NC(CCCN)C(N)=O)c1 (stereo unspecified) ({Lauroyl-3Abz}-[Orn][Orn][Orn][Orn]-NH2; configuration not given here) | 1.5 (≈ 1.94 µM) | 15.5 (≈ 20 µM) | 5.5 (≈ 7.1 µM) | 5.5 (≈ 7.1 µM) | 5.5 (≈ 7.1 µM) | 5 (≈ 6.45 µM) | 6.25 (≈ 8.06 µM) | 750 | 2.5 (≈ 3.23 µM) | 7.5 (≈ 9.68 µM) | 1.5 (≈ 1.94 µM) | 10.5 (≈ 13.5 µM) | 3.25 (≈ 4.19 µM) | 300 | 500 | – | – | – | – |
| CCCCCCCCCCCCCCCC(=O)Nc1cccc(C(=O)NC(CCCN)C(=O)NC(CCCN)C(=O)NC(CCCN)C(=O)NC(CCCN)C(N)=O)c1 (stereo unspecified) ({Palmitoyl-3Abz}-[Orn][Orn][Orn][Orn]-NH2; configuration not given here) | 3.1 (≈ 3.73 µM) | 20 (≈ 24.1 µM) | 3.5 (≈ 4.21 µM) | 2 (≈ 2.41 µM) | 3.5 (≈ 4.21 µM) | 1.5 (≈ 1.8 µM) | 3.1 (≈ 3.73 µM) | 350 | 3 (≈ 3.61 µM) | 3.5 (≈ 4.21 µM) | 2 (≈ 2.41 µM) | 5 (≈ 6.02 µM) | 5 (≈ 6.02 µM) | 117 | 175 | – | – | – | – |
| C[C@@H]1[C@H](O)[C@@H](C)/C=C/C=C/C=C/C=C/C=C/C=C/C=C/[C@H](O[C@@H]2O[C@H](C)[C@@H](O)[C@H](N)[C@@H]2O)C[C@@H]2O[C@](O)(C[C@@H](O)C[C@@H](O)[C@H](O)CC[C@@H](O)C[C@@H](O)CC(=O)O[C@H]1C)C[C@H](O)[C@H]2C(=O)O [AMPHOTERICIN B] | – | – | – | 0.5 (≈ 0.541 µM) | 0.9 (≈ 0.974 µM) | 0.3 (≈ 0.325 µM) | 0.5 (≈ 0.541 µM) | – | – | 0.7 (≈ 0.758 µM) | – | 0.3 (≈ 0.325 µM) | – | – | – | – | – | – | – |
| O=C(O)c1cn(C2CC2)c2cc(N3CCNCC3)c(F)cc2c1=O [CIPROFLOXACIN] | 0.3 (≈ 0.905 µM) | 0.5 (≈ 1.51 µM) | – | – | – | – | – | – | 0.2 (≈ 0.604 µM) | – | – | – | – | – | – | – | – | – | – |

Reference: ChEMBL document CHEMBL3351820, “Development of novel membrane active lipidated peptidomimetics active against drug resistant clinical isolates” (Bioorg Med Chem, 2014)
